Results on two molecules are retold here after ChEMBL document CHEMBL1926564, “Design, synthesis and biological activity of original pyrazolo-pyrido-diazepine, -pyrazine and -oxazine dione derivatives as novel dual Nox4/Nox1 inhibitors” (Bioorg Med Chem, 2011).

In general, fraction unbound refers to the share of the substance not bound to proteins or other matrix. High values mean weak binding, low ones extensive binding. As usually defined, the Ki is the equilibrium dissociation constant of an inhibitor or competing ligand from its target. Broadly, the AUC(0-inf) is total exposure, with the tail of the curve extrapolated. Read a high AUC(0-inf) as high exposure. By CL/F is commonly meant the apparent clearance, not corrected for the fraction that reaches the circulation. The term logD denotes the decadic logarithm of the distribution of all forms, ionised or not, between an organic phase and buffer at a given pH. As a reminder, the half-life is the time needed for the level to fall by half in the phase considered. A low value points to rapid decline. As usually defined, the clearance is a measure of how efficiently the substance is removed, as volume per time. Lower therefore signals inefficient removal. One may read the Tmax as the time at which the peak concentration occurs. The bioavailability is the share of a dose that reaches the circulation, judged against a reference dose that is usually intravenous. By Cmax is commonly meant the highest concentration seen after dosing. Usually efflux ratio stands for a quotient of directional permeabilities that is used to spot active efflux.

Data set [1] can be described thus: Fraction unbound in rat plasma containing 50% plasma protein. In kind it is ADME, cell-free. The gist of the method: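 Rat plasma protein binding in 50% plasma; fraction unbound reported.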
The target of data set [2] is T1, NADPH oxidase 2 (Homo sapiens, UniProt P04839).
T1 sequence (P04839 whole entry): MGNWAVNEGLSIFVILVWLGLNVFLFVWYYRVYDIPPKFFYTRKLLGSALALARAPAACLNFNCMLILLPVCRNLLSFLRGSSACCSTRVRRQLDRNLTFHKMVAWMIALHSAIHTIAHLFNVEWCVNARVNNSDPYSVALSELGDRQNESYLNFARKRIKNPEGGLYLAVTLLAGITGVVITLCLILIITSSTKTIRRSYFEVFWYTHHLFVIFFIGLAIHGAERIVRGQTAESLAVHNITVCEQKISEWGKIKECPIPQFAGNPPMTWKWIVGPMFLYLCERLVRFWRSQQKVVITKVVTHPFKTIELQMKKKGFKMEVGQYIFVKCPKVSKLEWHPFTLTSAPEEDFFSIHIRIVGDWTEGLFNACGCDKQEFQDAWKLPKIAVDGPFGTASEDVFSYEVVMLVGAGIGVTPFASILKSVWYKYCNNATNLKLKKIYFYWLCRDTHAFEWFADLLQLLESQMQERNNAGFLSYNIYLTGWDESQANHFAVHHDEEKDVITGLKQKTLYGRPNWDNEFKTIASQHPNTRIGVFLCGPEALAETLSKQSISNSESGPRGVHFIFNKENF
Put plainly: Antagonist activity at human NOX2 in human polymorphonuclear cell membrane assessed as inhibition of ROS production after 20 mins by cell-free amplex red assay. In kind it is functional. In outline: (§1)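 Membranes from tetracycline-induced (24 h) Nox-expressing cells or human PMN (Nox2), sucrose-gradient purified; or xanthine oxidase. Incubated in PBS with Amplex Red, HRP and cofactors; NADPH (Nox) or xanthine starts ROS. Compound 1 nM–100 µM, 20 min at 37 °C, plate-reader. Background without membranes or agonist. Ki by Cheng-Prusoff; mean of ≥3 experiments in triplicate.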

Data set [3] can be described thus: AUC (infinity) in Sprague-Dawley rat at 5 mg/kg, iv. Further details: time infinity, dose 5 mg/kg, route intravenous. Type of data set: ADME, organism-based. As to conditions: plasma. The gist of the method:
(§2)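 Rats in two groups of three: 5 mg/kg iv in EDPW (10% EtOH, 10% DMA, 30% PG, 50% water) or 10 mg/kg oral in aqueous 0.5% CMC/0.25% Tween 20. Carotid arterial cannula blood sampled up to 24 h. Plasma levels by LC/MS/MS (LLOQ 1.00 ng/mL); noncompartmental analysis.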

Data set [4] in a line: AUC (infinity) in Sprague-Dawley rat at 10 mg/kg, po. Type of data set: ADME, organism-based. Further details: dose 10 mg/kg, route oral, time infinity. As to conditions: plasma. The gist of the method:
as §2

Data set [5] is described as follows: Clearance in human liver microsomes assessed per mg of protein at 0.5 uM. Conditions: read-out: CLH. Type of data set: ADME, Microsome. In outline:
(§3)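 Pooled rat (male Sprague Dawley) or human (mixed-sex) liver microsomes at 0.5 mg/mL final, 0.1 M phosphate pH 7.4, compound 0.5 µM final, 0.25% DMSO, 37 °C; 1 mM NADPH starts reaction. Sampled 0–45 min, methanol quench with internal standard, LC/MS-MS; intrinsic clearance from compound loss.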
(Liver microsomes are vesicles of endoplasmic reticulum, rich in cytochrome P450 enzymes.)

Data set [6] in a line: Clearance in Sprague-Dawley rat liver microsomes assessed per mg of protein at 0.5 uM. In kind it is ADME, Microsome. As to conditions: read-out: CLH. In outline:
as §3

Data set [7] can be described thus: Clearance in Sprague-Dawley rat at 10 mg/kg, po. In kind it is ADME, organism-based. Set-up: dose 10 mg/kg, route oral. Conditions: in vivo. In outline: as §2
Data set [8] in a line: Lipophilicity, log D of the compound at pH 7.4. In kind it is physicochemical. As to conditions: buffer.
Data set [9] can be described thus: Half life in Sprague-Dawley rat at 10 mg/kg, po. Type of data set: ADME, organism-based. Set-up: dose 10 mg/kg, route oral. Conditions: in vivo. The gist of the method: as §2
Data set [10] is described as follows: Clearance in Sprague-Dawley rat at 5 mg/kg, iv. In kind it is ADME, organism-based. Conditions: in vivo. Set-up: dose 5 mg/kg, route intravenous. In outline: as §2
For data set [11], the target named is T2, NADPH oxidase 4 (Homo sapiens, UniProt Q9NPH5).
T2 sequence (Q9NPH5 whole entry): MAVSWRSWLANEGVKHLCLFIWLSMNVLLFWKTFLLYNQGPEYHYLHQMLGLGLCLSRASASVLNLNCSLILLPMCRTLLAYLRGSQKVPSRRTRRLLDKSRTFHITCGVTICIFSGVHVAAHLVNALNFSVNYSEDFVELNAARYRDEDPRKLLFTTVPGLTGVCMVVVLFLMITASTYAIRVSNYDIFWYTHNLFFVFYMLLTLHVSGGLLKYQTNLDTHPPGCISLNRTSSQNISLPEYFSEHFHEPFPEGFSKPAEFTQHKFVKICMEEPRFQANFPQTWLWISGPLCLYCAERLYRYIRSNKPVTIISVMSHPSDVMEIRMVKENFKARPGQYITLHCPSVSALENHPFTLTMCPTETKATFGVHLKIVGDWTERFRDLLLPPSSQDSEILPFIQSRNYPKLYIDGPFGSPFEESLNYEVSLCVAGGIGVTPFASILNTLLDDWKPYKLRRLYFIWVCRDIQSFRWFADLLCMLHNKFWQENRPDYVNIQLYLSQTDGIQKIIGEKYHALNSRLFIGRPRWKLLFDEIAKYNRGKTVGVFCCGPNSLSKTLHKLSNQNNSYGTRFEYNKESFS
Put plainly: Antagonist activity at human NOX4 expressed in CHO cell membrane coexpressing tetracylin repressor assessed as inhibition of ROS production after 20 mins by cell-free amplex red assay. In kind it is functional. As to conditions: in the assay text read “HEK293 cell membrane” for “CHO cell membrane”. The gist of the method:
as §1

The nature of data set [12]: Tmax in Sprague-Dawley rat at 10 mg/kg, po. In kind it is ADME, organism-based. Set-up: dose 10 mg/kg, route oral. Conditions: in vivo. The gist of the method: as §2
Data set [13] can be described thus: Half life in Sprague-Dawley rat at 5 mg/kg, iv. In kind it is ADME, organism-based. Set-up: dose 5 mg/kg, route intravenous. As to conditions: in vivo. The gist of the method: as §2
Data set [14] is described as follows: Oral bioavailability in Sprague-Dawley rat at 10 mg/kg. Type of data set: ADME, organism-based. Conditions: in vivo. The gist of the method:
as §2

The nature of data set [15]: Cmax in Sprague-Dawley rat at 10 mg/kg, po. Type of data set: ADME, organism-based. Further details: dose 10 mg/kg, route oral. As to conditions: in vivo. The gist of the method:
as §2

Data set [16] can be described thus: Efflux ratio of apparent permeability across human Caco2 cells at 10 uM after 2 hrs. Type of data set: ADME, cell-based. As to conditions: Caco-2. The gist of the method: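 Caco-2 monolayers grown 20 days, TEER >800 ohm·cm². Compound 10 µM final in HBSS pH 6.5 (1% DMSO), dosed apical (A→B) or basolateral (B→A), 2 h at 37 °C; both compartments sampled, LC–MS/MS cassette analysis with 5-point calibration.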
(Passage across Caco-2 layers is used to estimate intestinal permeability.)

`Cl.O=c1c2c3n(c(=O)cc2[nH]n1-c1ccccc1Cl)CCCN(Cc1ccccn1)C3` yielded a fraction unbound in data set [1] of 0.026. Besides, the inhibition constant Ki is 1140 nM in data set [2] and 67 nM in [11]. The total exposure AUC(0-inf) in [3] is 11800 ng·h/mL; in data set [4] it was 9900 ng·h/mL. In addition, the microsomal CLint at 0.5 µM is 13.9 µL/min/mg in data set [5] and 27.5 µL/min/mg in data set [6]. The molecule further had an apparent clearance CL/F in [7] of 17 mL/min/kg. Further, in data set [8], the logD stood at 1.1. The half-life in data set [9] was 3.63 h; in [13] it was 5.62 h. Further, the clearance in data set [10] is 7.67 mL/min/kg. In addition, the Tmax in [12] came out at 0.25 h. In [14], this molecule had a bioavailability of 42%. The same molecule yielded a maximum concentration (Cmax) in [15] of 11300 ng/mL. Besides, the efflux ratio at 2 h, 10 µM in data set [16] was 10.1.

For `Cl.O=c1c2c3n(c(=O)cc2[nH]n1-c1ccccc1Cl)CCCN(Cc1ccccc1)C3`, the fraction unbound in data set [1] is 0.12. For the same molecule, the Ki in [2] is 1340 nM; in [11] it was 72 nM. Besides, the AUC(0-inf) in [3] turned out to be 39300 ng·h/mL; in [4], 41400 ng·h/mL. Besides, the microsomal CLint at 0.5 µM in data set [5] came out at 35 µL/min/mg; in [6], 64 µL/min/mg. The apparent clearance (CL/F) in data set [7] was 4.33 mL/min/kg. The molecule further showed a log distribution coefficient (logD) in data set [8] of 2.23. The figures for the half-life in [9] and in data set [13] were 2.37 h and 2.71 h, respectively. For the same molecule, in [10], the clearance is 2.17 mL/min/kg. For the same molecule, the Tmax in data set [12] is 0.33 h. In data set [14], this molecule yielded a bioavailability of 53%. In data set [15], this molecule showed a Cmax of 14900 ng/mL. In addition, the efflux ratio at 2 h, 10 µM in [16] worked out at 0.48.
